Activity calls are given as the source filed them. No cut-off for these calls is given here.
Key:
MCF7S [1] = test: Lethal concentration required for net loss in 50% of MCF-7 human breast cancer cells; type: functional; details: read-out: LC50 (the source's name)
How it was run: (§1)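 Modified NCI protocol with SRB read-out after 48 h drug exposure. Compounds were diluted from a DMSO stock at 400× the top final concentration, at five 10-fold dilutions in duplicate, with DMSO-matched controls. Cells were fixed with ice-cold TCA (80% w/v for HL60, 50% w/v for MCF7) for 60 min at 4 °C. OD was read at 490 nm and corrected for medium-only background. Percent growth came from OD at the start versus the end of exposure. LC50 is the concentration giving net loss of 50% of cells, from dose-response curves; values are means of 2–4 experiments.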

MCF7S [2] = test: Concentration required for 50% reduction of cellular net growth of MCF-7 human breast cancer cells; type: functional
How it was run: (§2)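 MCF7 breast cancer cells were grown in 96-well format following a modified NCI protocol. Compounds in DMSO were tested in duplicate at five 10-fold dilutions, and controls received equivalent DMSO. After 48 h exposure, cells were fixed with ice-cold 50% (w/v) TCA for 60 min at 4 °C, then stained by SRB and read at OD 490 nm. Percent growth came from start versus end OD, corrected for medium background. GI50 and TGI were taken from curves as the mean of 2–4 experiments ± SD.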

HL-60 [3] = test: Concentration required for 50% reduction of cellular net growth of HL60 human leukemia cells; type: functional
How it was run: (§3)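 HL60 leukemia cells were grown in 96-well format following a modified NCI protocol. Compounds in DMSO were tested in duplicate at five 10-fold dilutions, and controls received equivalent DMSO. After 48 h exposure, cells were fixed with ice-cold 80% (w/v) TCA for 60 min at 4 °C, then stained by SRB and read at OD 490 nm. Percent growth came from start versus end OD, corrected for medium-only background. GI50 and TGI were read from dose–response curves as the mean of 2–4 experiments ± SD.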

MCF7S [4] = test: Concentration required for Total growth inhibition of MCF-7 human breast cancer cells; type: functional; how it was run: as §2
HL-60 [5] = test: Concentration required for Total growth inhibition of HL60 human leukemia cells; type: functional; how it was run: as §3
HL-60 [6] = test: Lethal concentration required for net loss in 50% of HL60 human leukemia cells; type: functional; details: read-out: LC50 (the source's name); how it was run: as §1
HL-60 [7] = test: Concentration required for 50% reduction of cellular net growth of HL60 human leukemia cells; na=no activity; type: functional, cell-based; how it was run: as §3
MCF7S [8] = test: Concentration required for 50% reduction of cellular net growth of MCF-7 human breast cancer cells; na=no activity; type: functional, cell-based; how it was run: as §2
MCF7S [9] = test: Concentration required for 50% reduction of cellular net growth of MCF-7 human breast cancer cells;na=no activity; type: functional, cell-based; how it was run: as §2

SMILES	GI50 (MCF7S [2])	GI50 (HL-60 [3])	TGI (MCF7S [4])	GI50 (HL-60 [7])	further results
COC(=O)/C=C/[C@H]1OCCC[C@@H]1O[Si](C)(C)C(C)(C)C	24 µM	22 µM	80 µM		CC50 (MCF7S [1]): 94 µM; TGI (HL-60 [5]): 69 µM
CC(C)(C)[Si](C)(C)O[C@H]1CCCO[C@@H]1/C=C\CO	6.4 µM	26 µM	23 µM		CC50 (MCF7S [1]): 63 µM; CC50 (HL-60 [6]): 88 µM; TGI (HL-60 [5]): 64 µM
C=CCO[C@H]1CCCO[C@@H]1CC=O				inactive	
CC(C)(C)[Si](C)(C)O[C@H]1CCCO[C@@H]1CCO	55 µM	46 µM			
CC(C)(C)[Si](C)(C)O[C@H]1CCCO[C@@H]1/C=C/CO	61 µM	31 µM			
COC(=O)/C=C/C[C@H]1OCCC[C@@H]1OC(C)=O				inactive	GI50 (MCF7S [8]): inactive
CC(C)(C)[Si](C)(C)O[C@H]1CCCO[C@@H]1C/C=C/CO	25 µM	27 µM	83 µM		
CC(C)(C)[Si](C)(C)OC/C=C/[C@H]1OCCC[C@@H]1O	86 µM			inactive	
COC(=O)/C=C/C[C@H]1OCCC[C@@H]1O[Si](C)(C)C(C)(C)C	18 µM	22 µM	48 µM		TGI (HL-60 [5]): 77 µM
CC(C)(C)[Si](C)(C)O[C@H]1CCCO[C@@H]1CC#N				inactive	
COC(=O)/C=C/C[C@H]1OCCC[C@@H]1OC(=O)c1ccccc1	inactive			inactive	
CC(C)(C)[Si](C)(C)O[C@H]1CCCO[C@@H]1CC=O	21 µM	40 µM	82 µM		
COC(=O)/C=C\[C@H]1OCCC[C@@H]1O[Si](C)(C)C(C)(C)C	32 µM		82 µM	inactive	
COC(=O)/C=C/C[C@H]1OCCC[C@@H]1O				inactive	GI50 (MCF7S [9]): inactive
OC/C=C/[C@H]1OCCC[C@@H]1O				inactive	GI50 (MCF7S [9]): inactive
